Data set [1] deals with Galleria mellonella larvae. Briefly: Toxicity in Galleria mellonella larvae. The format is in vivo. The note with it: uninfected larvae injected with 10, 25, 50, 100 and 200 mg per body weight kg. In short, it runs like this:
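Age- and weight-defined larvae, stored at 15 °C without food, were used uninfected. Groups of 10 larvae received hemocoel injections of test compound or nalidixic acid at 10, 25, 50, 100 and 200 mg/kg body weight, given with a 10 μl syringe.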

For data set [2], the system named is E. coli CFT073 nalidixic acid resistant line. As to the kind of experiment: Galleria mellonella infection model, survival. In kind it is in vivo. The note with it: nalidixic acid at 50 mg per body weight kg; 48 h. In short, it runs like this:
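Nalidixic acid-resistant strain was grown overnight in Mueller-Hinton II broth and washed twice in PBS. Larvae got 10^7 CFU in 10 μl PBS into the hemocoel via the first left proleg, then treatment via the second right proleg. Monotherapy doses were 10–100 mg/kg. Controls were PBS-only and untreated infected larvae. Larvae were kept at 37 °C for 48 h, with survival scored every 6 h.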

Results on 1 compound are retold here after paper PMC8724909 (Molecular Systems Design & Engineering, 2021).

Regarding `CCn1cc(C(=O)O)c(=O)c2ccc(C)nc21` [Nalidixic acid, nalidixic acid], the toxicity in larvae result in data set [1] is “no toxicity”. The “improvement of survival of infected larvae, monotherapy” value in data set [2] is on record as “approximately 25%”.
